Data set [1] concerns Mus musculus. Briefly: Subacute toxicity in ICR mouse assessed as alteration in basic levels of SGPT at 100 to 1000 mg/kg, administered once a day via oral gavage for 14 days. The data set is classed as organism-based. As to conditions: in vivo, 336 h. Put shortly: (§1)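 ICR mice, 22−25 g, 5 per sex per group, gavaged daily for 14 days at 100, 500 or 1000 mg/kg in 30% PEG400/30% Tween 20/20% corn oil/20% water, with a vehicle control group. Observed daily for body weight change, skin and fur, inflammation and necrosis. Animals anesthetized on day 15; organ weights (liver, kidney) taken. Serum SGOT/SGPT compared with controls.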

In a further data set the target is T1, UMP-CMP kinase (Homo sapiens, UniProt P30085).
T1 sequence (P30085 whole entry): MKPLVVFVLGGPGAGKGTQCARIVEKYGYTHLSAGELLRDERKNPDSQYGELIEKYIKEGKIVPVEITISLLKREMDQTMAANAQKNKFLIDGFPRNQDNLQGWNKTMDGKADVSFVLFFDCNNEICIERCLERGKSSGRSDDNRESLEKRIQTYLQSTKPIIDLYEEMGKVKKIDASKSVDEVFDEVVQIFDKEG
Kind of data set: Drug metabolism in human HuH7 cells assessed as UMP-CMP kinase-mediated ((2R,3R,4R,5R)-5-(4-amino-2-oxopyrimidin-1(2H)-yl)-4-fluoro-3-hydroxy-4-methyltetrahydrofuran-2-yl)methyl dihydrogen phosphate metabolite formation at 50 uM after 48 hrs by LC/MS/MS analysis. It is filed as ADME, cell-based. An outline of the steps:
(§2)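 Huh-7 cells plated at 0.35 million/mL in DMEM with 10% FBS (about 1 million per well at dosing) and grown 18 h. At each time point cells were washed with cold saline and lysed in methanol with internal standard. Semiquantified by LC/MS/MS MRM as Δ mean peak-area ratio relative to t0.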

Another data set addresses T2, Liver carboxylesterase 1 (Homo sapiens, UniProt P23141).
T2 sequence (P23141 whole entry): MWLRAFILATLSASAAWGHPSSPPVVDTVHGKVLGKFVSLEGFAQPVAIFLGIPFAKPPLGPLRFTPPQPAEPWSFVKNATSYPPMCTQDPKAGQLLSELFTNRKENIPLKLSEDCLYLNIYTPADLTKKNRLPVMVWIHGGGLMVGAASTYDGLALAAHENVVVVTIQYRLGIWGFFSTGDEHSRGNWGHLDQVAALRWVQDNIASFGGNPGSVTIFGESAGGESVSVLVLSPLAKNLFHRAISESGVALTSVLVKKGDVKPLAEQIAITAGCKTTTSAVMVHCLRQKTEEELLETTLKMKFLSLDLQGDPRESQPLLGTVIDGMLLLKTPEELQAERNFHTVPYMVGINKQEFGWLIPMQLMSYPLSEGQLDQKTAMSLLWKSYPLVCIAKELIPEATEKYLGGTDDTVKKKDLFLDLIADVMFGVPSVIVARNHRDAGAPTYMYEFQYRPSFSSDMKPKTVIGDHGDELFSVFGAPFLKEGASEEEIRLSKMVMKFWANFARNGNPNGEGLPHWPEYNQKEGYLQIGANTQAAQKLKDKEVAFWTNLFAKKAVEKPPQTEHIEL
Briefly: Drug metabolism in human HuH7 cells assessed as carboxylesterase 1-mediated (S)-2-((R)-(((2R,3R,4R,5R)-5-(4-butyramido-2-oxopyrimidin-1(2H)-yl)-4-fluoro-3-hydroxy-4-methyltetrahydrofuran-2-yl)methoxy)(hydroxy)phosphorylamino)propanoic acid metabolite formation at 50 uM after 24 hrs by LC/MS/MS analysis. The data set is classed as ADME, cell-based. An outline of the steps:
as §2

A short description of data set [2]: Drug metabolism in human HuH7 cells assessed as carboxylesterase-mediated (S)-2-((S)-(((2R,3R,4R,5R)-5-(4-amino-2-oxopyrimidin-1(2H)-yl)-4-fluoro-3-hydroxy-4-methyltetrahydrofuran-2-yl)methoxy)(hydroxy)phosphoryloxy)propanoic acid metabolite formation at 50 uM after 24 hrs by LC/MS/MS analysis. The data set is classed as ADME, cell-based. Put shortly: as §2
Data set [3] can be described thus: Tmax in Beagle dog at 150 mg/kg, administered via oral gavage measured up to 24 hrs post dose by LC/MS/MS analysis. The data set is classed as ADME, organism-based, Canis lupus familiaris. Particulars: in vivo. An outline of the steps:
(§3)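 Beagle dogs, 3 per sex, given a single oral gavage dose of 150 mg/kg in 20% w/v hydroxypropyl-β-cyclodextrin in water, 2.5 mL/kg. K2EDTA blood taken by venipuncture at 0.5, 0.75, 1, 2, 4, 6, 8, 12 and 24 h. Plasma extracted with ice-cold acetonitrile, then LC/MS/MS in positive MRM mode with zolpidem as internal standard. Noncompartmental analysis; mean ± SD.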

The nature of data set [4]: Inhibition of wild type NS5B in HCV genotype 1b replicon expressed in human HuH7 cells after 72 hrs by bright Glo-luciferase reporter gene assay. It is filed as cell-based, Hepatitis C virus subtype 1b. Particulars: Hepatitis C virus, Huh-7, 72 h. An outline of the steps: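 Huh7 cells carrying HCV genotype 1b replicon, 8000 per well, in duplicate 3-fold dilution series with 0.5% DMSO final; 72 h at 37 °C, 5% CO2. Viability read by Cell Titer-Fluor fluorescence after 5 min; replicon inhibition read by Bright-Glo luciferase luminescence in the same wells. EC50 and CC50 come from curve fitting.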
Background: Replicon systems follow genome replication, usually without infectious particles.

Data set [5] deals with Hepatitis C virus subtype 1b. Kind of data set: Ratio of EC50 for HCV genotype 1b replicon NS5B S282T mutant to EC50 for wild type HCV genotype 1b replicon NS5B. An outline of the steps:
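Huh7 cells carrying wild-type or S282T mutant HCV genotype 1b replicon, 8000 cells per well, exposed to 3-fold compound dilution series (0.5% DMSO final, duplicates) for 72 h at 37 °C, 5% CO2. Replicon activity read by Bright-Glo luciferase luminescence. EC50 averaged from duplicate determinations; ratio taken as S282T EC50 over wild-type EC50.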

The test system of another data set is Canis familiaris. Kind of data set: Toxicity in Beagle dog at 150 mg/kg, administered via oral gavage measured up to 24 hrs post dose. It is filed as organism-based, Canis lupus familiaris. Particulars: in vivo. An outline of the steps: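 Six Beagle dogs (three male, three female) given one oral gavage dose of 150 mg/kg in 20% w/v hydroxypropyl-β-cyclodextrin in water. Animals watched for clinical symptoms and adverse events while plasma was sampled over 24 h.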

Data set [6] in a line: Half life in Beagle dog at 150 mg/kg, administered via oral gavage measured up to 24 hrs post dose by LC/MS/MS analysis. The data set is classed as ADME, organism-based, Canis lupus familiaris. Particulars: in vivo. Put shortly: as §3
Data set [7] is described as follows: AUClast in Beagle dog at 150 mg/kg, administered via oral gavage measured up to 24 hrs post dose by LC/MS/MS analysis. It is filed as ADME, organism-based, Canis lupus familiaris. Also on record: dose 150 mg/kg, time < 24 hr, route oral. As to conditions: in vivo. Put shortly: as §3
The nature of data set [8]: AUC (0 to infinity) in Beagle dog at 150 mg/kg, administered via oral gavage measured up to 24 hrs post dose by LC/MS/MS analysis. It is filed as ADME, organism-based, Canis lupus familiaris. Details: dose 150 mg/kg, route oral, time infinity. Particulars: in vivo. Put shortly: as §3
Data set [9] has as its system Mus musculus. Kind of data set: Acute toxicity in ICR mouse assessed as body weight loss at 150 to 1800 mg/kg, administered via oral gavage measured once a day over 14 days. Particulars: in vivo, 336 h. It is filed as organism-based. Put shortly:
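ICR mice, 22−25 g, 5 per sex per group. Single oral gavage at 150, 500, 1200 or 1800 mg/kg in vehicle of 30% PEG400/30% Tween 20/20% corn oil/20% water, with a vehicle control. Mortality, morbidity, clinical signs and body weight change recorded once daily for 14 days.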

Data set [10] relates to Mus musculus. Briefly: Subacute toxicity in ICR mouse assessed as weight change in liver at 100 to 1000 mg/kg, administered once a day via oral gavage for 14 days. The data set is classed as organism-based. As to conditions: in vivo, 336 h. Put shortly: as §1
Data set [11] deals with Mus musculus. Kind of data set: Subacute toxicity in ICR mouse assessed as mortality at 100 to 1000 mg/kg, administered once a day via oral gavage for 14 days. The data set is classed as organism-based. As to conditions: in vivo, 336 h. Put shortly:
as §1

Take `CCCC(=O)Nc1ccn([C@@H]2O[C@H](CO[P@@](=O)(N[C@@H](C)C(=O)OC(C)C)Oc3ccccc3)[C@@H](O)[C@@]2(C)F)c(=O)n1`: the Activity result in the data set on Mus musculus [1], in the data set with Canis familiaris, with Mus musculus [9], in the data set with Mus musculus [10] and with Mus musculus [11] was “Non-Toxic” in each case. Further, the Drug metabolism result (on UMP-CMP kinase; at Liver carboxylesterase 1; in [2]) was “Metabolite_Detected” each time. The Tmax in data set [3] is 0.9 h. In data set [4], it took 240 nM to reach a half-maximal effect (EC50). Also, the Ratio EC50 in data set [5] came out at 3.2. The half-life in data set [6] was 14.2 h. This molecule also had an AUC(0-t) at 24 h in data set [7] of 248 ng·h/mL. In [8], this molecule displayed an AUC(0-inf) of 411 ng·h/mL.

By Tmax is commonly meant the time from dosing to the highest level. Broadly, the EC50 is the concentration needed to bring the measured effect to its halfway point. The low end stands for a more potent agent, the high end for a less potent agent. Usually half-life stands for the time in which the quantity being followed falls by half. By AUC(0-t) is commonly meant exposure summed from dosing to a finite time, without extrapolation to infinity. As usually defined, the AUC(0-inf) is the area under the concentration-time curve extrapolated to infinity.
